Source: ChEMBL document CHEMBL1134778, “Amino acid phosphoramidate monoesters of 3'-azido-3'-deoxythymidine: relationship between antiviral potency and intracellular metabolism” (J Med Chem, 2001)

How the values were obtained:
[1] = organism: Homo sapiens; test: Inhibition of Phosphoramidase activity with AZT L-amino acid carbamates; format: functional; conditions: concentration not given here
Outline: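 CEM cells (1.5 × 10^8) sonicated in 1 mL 20 mM Tris-HCl, 500 mM NaCl, pH 7.5. Whole lysate incubated 45 min at 37 °C with phosphoramidate (from 10 mM water stock) and carbamate (from 10 mM DMSO stock), then stopped with methanol. AZT-MP quantified by RP-HPLC-RIA against a no-carbamate control. Mean of two experiments.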

[2] = system: CCRF-CEM; test: Concentration required to kill 50% of CEM cells; format: functional, cell-based; conditions: Homo sapiens
Outline: (§1)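 Uninfected PHA-stimulated PBMCs or CEM cells plated at 2.5 × 10^5 cells/well with diluted drug. Incubated 6 days at 37 °C, 10% CO2. XTT/PMS added and incubated 4 h at 37 °C. Absorbance read at 450 nm, 630 nm reference.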

[3] = organism: Homo sapiens; test: Concentration required to kill 50% of PBMCs; format: functional, organism-based; outline: as §1
[4] = organism: Homo sapiens; test: Effective concentration of required to inhibit the replication of HIV-1 BY 50% in PMBCs from donor 1; format: functional, organism-based
[5] = organism: Homo sapiens; test: Effective concentration of required to inhibit the replication of HIV-1 BY 50% in PMBCs from donor 2; format: functional, organism-based
[6] = organism: Homo sapiens; test: Effective concentration required to inhibit the replication of HIV-1 by 50% in PMBCs in the absence of thymidine; format: functional, organism-based
[7] = organism: Homo sapiens; test: Effective concentration required to inhibit the replication of HIV-1 by 50% in PMBCs in the presence of thymidine; format: functional, organism-based
[8] = organism: Homo sapiens; test: Effective concentration required to inhibit the replication of HIV-1 by 50% in PMBCs from donor 2; format: functional, organism-based
[9] = system: Human immunodeficiency virus 1; test: Concentration required to inhibit HIV-1 replication by 50% in activated PBMCs
[10] = system: Human immunodeficiency virus 1; test: Concentration required to inhibit the production of proviral DNA in unactivated PBMCs
[11] = organism: Homo sapiens; test: Effective concentration required to inhibit the replication of HIV-1 by 50% in PMBCs from donor 1; format: functional, organism-based
[12] = Inhibition of AZT-MP production by cell free extracts of CEM cells; format: functional, Homo sapiens, CCRF-CEM; set-up: unit not given here
Outline: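 CEM cells (1.5 × 10^8) sonicated in 1 mL 20 mM Tris-HCl, 500 mM NaCl, pH 7.5. Lysate incubated with phosphoramidate and carbamate, each added from 10 mM stock, for 45 min at 37 °C, then stopped with methanol. AZT-MP quantified by RP-HPLC-RIA against a no-carbamate control. Mean of two experiments.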

[13] = organism: Homo sapiens; test: (§2) Intracellular of AZT-TP concentrations in LAI/HIV-1 infected PMBCs was determined at a conc of 10 uM); format: functional, organism-based
Outline: (§3)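 PHA-stimulated, LAI/HIV-1-infected PBMCs (donor 2) at 10^6 cells/mL, triplicate, given 10 µM compound ± 50 µM thymidine for 18 h at 37 °C. Cells washed, extracted in 60% methanol overnight at −20 °C, dried and reconstituted. AZT-TP quantified by inhibition of recombinant HIV-1 RT (poly(rA)-oligo(dT), 3H-TTP, 2 h at 37 °C) relative to AZT-TP standards; pmol/10^6 cells.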

[14] = organism: Homo sapiens; test: as §2; format: functional, organism-based; outline: as §3; remark: listed apart in the source

## COC(=O)[C@@H](Cc1c[nH]c2ccccc12)NP(=O)(O)OC[C@H]1O[C@@H](n2cc(C)c(=O)[nH]c2=O)C[C@@H]1N=[N+]=[N-].COC(=O)[C@H](Cc1c[nH]c2ccccc12)NC(=O)OC[C@H]1O[C@@H](n2cc(C)c(=O)[nH]c2=O)C[C@@H]1N=[N+]=[N-] [listing 1 of 2 here]
[1]
  inhibition: 60%

## COC(=O)[C@@H](Cc1c[nH]c2ccccc12)NP(=O)(O)OC[C@H]1O[C@@H](n2cc(C)c(=O)[nH]c2=O)C[C@@H]1N=[N+]=[N-]
[2]
  IC50: > 100000 nM
[3]
  IC50: > 100000 nM
[4]
  EC50: 1000 nM
[5]
  EC50: 1000 nM

## CNC(=O)[C@H](Cc1ccccc1)NP(=O)(O)OC[C@H]1O[C@@H](n2cc(C)c(=O)[nH]c2=O)C[C@@H]1N=[N+]=[N-]
[2]
  IC50: > 100000 nM
[3]
  IC50: > 100000 nM
[4]
  EC50: 180 nM
[5]
  EC50: 250 nM

## COC(=O)[C@H](C)NP(=O)(O)OC[C@H]1O[C@@H](n2cc(C)c(=O)[nH]c2=O)C[C@@H]1N=[N+]=[N-]
[2]
  IC50: > 100000 nM
[3]
  IC50: > 100000 nM
[4]
  EC50: 50 nM
[5]
  EC50: 30 nM

## COC(=O)[C@@H](NP(=O)(O)OC[C@H]1O[C@@H](n2cc(C)c(=O)[nH]c2=O)C[C@@H]1N=[N+]=[N-])C(C)C
[6]
  EC50: 350 nM
[7]
  EC50: 30000 nM
[8]
  EC50: 900 nM
[2]
  IC50: > 100000 nM
[9]
  EC50: 350 nM
[3]
  IC50: > 100000 nM
[10]
  IC100: 0.1 µM
[11]
  EC50: 1300 nM

## COC(=O)[C@H](Cc1ccccc1)NC(=O)OC[C@H]1O[C@@H](n2cc(C)c(=O)[nH]c2=O)C[C@@H]1N=[N+]=[N-].COC(=O)[C@H](Cc1ccccc1)NP(=O)(O)OC[C@H]1O[C@@H](n2cc(C)c(=O)[nH]c2=O)C[C@@H]1N=[N+]=[N-]
[12]
  Activity: 0.03

## COC(=O)[C@@H](Cc1c[nH]c2ccccc12)NP(=O)(O)OC[C@H]1O[C@@H](n2cc(C)c(=O)[nH]c2=O)C[C@@H]1N=[N+]=[N-].COC(=O)[C@H](Cc1c[nH]c2ccccc12)NC(=O)OC[C@H]1O[C@@H](n2cc(C)c(=O)[nH]c2=O)C[C@@H]1N=[N+]=[N-] [listing 2 of 2 here]
[12]
  Activity: 2.56

## CNC(=O)[C@@H](Cc1ccccc1)NP(=O)(O)OC[C@H]1O[C@@H](n2cc(C)c(=O)[nH]c2=O)C[C@@H]1N=[N+]=[N-]
[2]
  IC50: > 100000 nM
[3]
  IC50: > 100000 nM
[4]
  EC50: 900 nM
[5]
  EC50: 100 nM

## COC(=O)[C@H](Cc1ccccc1)NP(=O)(O)OC[C@H]1O[C@@H](n2cc(C)c(=O)[nH]c2=O)C[C@@H]1N=[N+]=[N-]
[13]
  Concentration (pM (10e6*cells)-1): 0
[14]
  Concentration (pM (10e6*cells)-1): 0.01
